# Screens: PubChem BioAssay, several laboratories
# Rows were chosen to be rich in hits. Some 4.7% of all compounds tested hit in one or more screens of this group.
# MrgX1 PAM – allosterically activates human MrgX1 receptor signaling; Q96LB2; MrgX1-HEK293, Fluo-4 calcium flux, FDSS; active compounds read high; B-score at 10 µM; 0.63% of 310,000 active; AID 588675;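 active means plate-corrected calcium response at least 3 library SD above typical, normal starting fluorescence, not activating the receptor alone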;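 further: compound read alongside a low EC10 to EC30 dose of BAM8-22 agonist; peak minus trough fluorescence over baseline measured at the second addition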
# Target sequence (Q96LB2 whole entry, looked up): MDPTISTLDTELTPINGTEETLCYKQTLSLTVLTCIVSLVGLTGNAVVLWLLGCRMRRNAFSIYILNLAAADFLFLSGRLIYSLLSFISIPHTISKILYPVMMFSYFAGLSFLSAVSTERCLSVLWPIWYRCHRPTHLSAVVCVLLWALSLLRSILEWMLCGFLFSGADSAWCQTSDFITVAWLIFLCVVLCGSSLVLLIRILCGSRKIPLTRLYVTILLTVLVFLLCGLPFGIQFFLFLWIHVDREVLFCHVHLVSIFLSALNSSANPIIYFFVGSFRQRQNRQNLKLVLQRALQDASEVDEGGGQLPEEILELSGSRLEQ
# RGS4 act – potentiators or activators of RGS4. HEK293 M3R/inducible RGS4, carbachol calcium flux Fluo4; active compounds read low. B-score at 10 µM. 0.92% of 310,000 active;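 active means B-score of the integrated calcium signal more than 4 SD below the library mean, with starting fluorescence not abnormally high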;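 further: negative B-score means reduced calcium response which marks RGS4 activation or potentiation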
#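 test system = M3R-expressing HEK293 line, RGS4 induced by doxycycline | probe or stimulus = carbachol at ECmax as muscarinic agonist stimulus | timing = dye loading 30 min 37 °C, buffer rest 30 min RT | signal = calcium dye Fluo4 fluorescence | evaluation = B score from integrated fluorescence ratio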
# RGS4 inh – human RGS4 inhibition. P49798. 0.45% of 310,000 active. HEK293 M3R/RGS4 inducible, Fluo-4 calcium flux; active compounds read high; triggered by carbachol at its EC20. B-score at 10 µM;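 active means B-score, a plate-corrected calcium signal, over three deviations above library mean, with baseline fluorescence within five deviations of library mean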;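 further: RGS4 expression induced by doxycycline in cells with stable M3 receptor; B-score is computed from the integrated fluorescence ratio over baseline after carbachol; higher B-score means a larger calcium signal and so more RGS4 inhibition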
# Target sequence (P49798 whole entry, looked up): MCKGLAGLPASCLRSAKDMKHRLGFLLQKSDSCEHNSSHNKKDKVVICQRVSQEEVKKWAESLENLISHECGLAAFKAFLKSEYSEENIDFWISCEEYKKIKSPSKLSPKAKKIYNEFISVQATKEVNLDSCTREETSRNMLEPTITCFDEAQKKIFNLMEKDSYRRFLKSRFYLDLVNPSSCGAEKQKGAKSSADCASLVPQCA
# MrgX1 agonist – activates human MrgX1 receptor signaling; Q96LB2; MrgX1-HEK293 cells, Fluo-4 calcium fluorescence, agonist mode; active compounds read high; B-score at 10 µM; 0.44% of 310,000 active; AID 588627;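 active means calcium response B-score plate-corrected fluorescence ratio at least 3 library SD, with starting fluorescence B-score inside 5 SD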
#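 Material: MrgX1-expressing HEK293 cells / Dosing: compound as first of three additions / Incubation: overnight seeding, then 1 h dark dye loading / Signal: Fluo-4 NW calcium fluorescence / Evaluation: B-scored fluorescence response ratio / Benchmarks: positive and negative control wells on each plate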
# Cl transport mod – modulates chloride dependent transport by human KCC2; KCC2 cells, thallium flux FluoZin-2 fluorescence; B-score of Tl+ flux slope (higher = more flux/activation; lower = inhibition) at 10 µM; 2.2% of 190,000 active; Q9H2X9; AID 1456;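 active means thallium flux slope and its plate-corrected score both differing from the plate sample mean at a set confidence after two filtering rounds, in either direction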;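 further: slope of fluorescence scaled to starting intensity during 10 to 20 s after thallium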
# MrgX1 antag – human MrgX1 receptor antagonism, primary screen; Q96LB2; MRGX1-HEK293 calcium flux, Fluo-4, BAM8-22 antagonism; active compounds read low; B-score at 10 µM; 1.3% of 310,000 active; AID 588676;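 active means calcium-response B-score plate-corrected more than 3 library SD below zero, starting fluorescence within 5 deviations, no agonist response on first addition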;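 further: peak minus trough fluorescence over baseline after final BAM8-22 challenge near maximal dose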
# KCC2 secondary – KCC2 (human) modulation, secondary assay. HEK293-KCC2, thallium flux, FluoZin2 fluorescence; active compounds read high. 15% of 3,700 active. normalised thallium flux (F/F0 slope) at 10 µM. AID 1713. shares compounds with Cl transport mod;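 active means thallium flux slope above the same plate's solvent-only control mean plus 3 SD; inconclusive means the two replicate wells disagree; inactive means no significant difference from solvent-only control wells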
# KCC2 bumet counter – thallium flux despite bumetanide block in KCC2 cells, secondary assay 3; normalized thallium flux at 10 µM; 49% of 3,700 active; shares compounds with Cl transport mod; HEK293-KCC2 + bumetanide/ouabain, thallium flux FluoZin2; active compounds read high;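 active means thallium entry rate above the same plate's blocked-transporter control wells by more than 3 SD; inconclusive means the two repeat wells disagree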;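 further: raw slope of fluorescence over initial fluorescence between 10 and 20 s after thallium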
# KCC2 secondary2 – confirmation of human KCC2 transport modulators; shares compounds with Cl transport mod; HEK293-KCC2, thallium flux FluoZin2 fluorescence; actives lie on both sides; F/F0 rise rate, 10–20 s post-thallium; normalized thallium flux at 10 µM; 23% of 3,700 active; AID 1715;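 active means thallium flux slope more than 3 SD above or below the plate's solvent-only control mean, mostly below; inconclusive means the two repeat wells disagreed; inactive means no significant shift from solvent-only controls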
# HEK counter1 – parental HEK flux effect, counter-screen | thallium flux rate (normalised fluorescence) at 10 µM | HEK293 parental cells, thallium flux FluoZin2, ouabain; baseline-ratio fluorescence slope, 10–20 s after thallium | 46% of 3,700 active | shares compounds with Cl transport mod;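 active means thallium flux rate significantly above the same plate's solvent-only control wells, beyond their mean plus 3 SD; inconclusive means the two replicate wells gave conflicting results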
# KCC2 ouabain – modulates human KCC2 on retest with ouabain; AID 1717; 48% of 3,700 active; shares compounds with Cl transport mod; HEK293-KCC2, thallium flux FluoZin2 fluorescence; bidirectional: low = inhibitor, high = activator; raw Tl+ flux slope (below DMSO = inhibition, above = activation) at 10 µM;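 active means thallium flux slope beyond 3 SD from same-plate DMSO control mean in most replicates, usually higher, sometimes lower; inconclusive means repeat tests gave conflicting results; inactive means no significant difference from controls in most replicates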;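 further: slope of initial-normalized fluorescence between seconds 10 and 20 after thallium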
# HEK counter2 – acts in parental HEK cells, second KCC2 counter-screen; thallium flux slope at 10 µM; HEK293 parental, thallium flux FluoZin-2 fluorescence slope; shares compounds with Cl transport mod; 33% of 3,700 active;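 active means thallium flux slope above the same plate's solvent-control mean plus 3 SD in both duplicate wells; inconclusive means duplicate wells that disagreed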;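 further: run without ouabain in cells lacking the KCC2 cotransporter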
# A number is an active result; – = inactive; ? = inconclusive; · = not tested or not shown.
SMILES,MrgX1 PAM,RGS4 act,RGS4 inh,MrgX1 agonist,Cl transport mod,MrgX1 antag,KCC2 secondary,KCC2 bumet counter,KCC2 secondary2,HEK counter1,KCC2 ouabain,HEK counter2
COc1ccc2occ(C(=O)c3cccs3)c2c1,–,–,–,–,·,–,–,0.0071,–,–,–,–
CC(C)Cn1nnc2c(=O)oc3ccccc3c21,–,–,–,–,·,–,–,–,0.0268,0.00524,0.012,0.0084
CCCCCCN1N=C(C)C(C(=O)c2ccc(Cl)cc2)C1=O (configuration not stated),–,–,–,66,5,–,0.013,0.025,–,0.014,0.032,?
CCN1/C(=C/c2ccc3ccccc3[n+]2CCCS(=O)(=O)[O-])C=Cc2cc(C)ccc21,–,–,–,–,·,–,·,·,·,·,·,·
COCCCN(C(=O)Cc1csc(-c2cccc(Cl)c2)n1)c1c(N)n(Cc2ccccc2)c(=O)[nH]c1=O,–,–,–,–,·,–,·,·,·,·,·,·
O=C1OCCC1Sc1ncnc2sc3c(c12)CCC3 (configuration not stated),–,–,–,–,3.3,–,–,0.024,?,0.018,?,0.018
O=C(CCC1N=C2c3ccccc3N=C(SCC(=O)NCC3CCCO3)N2C1=O)NCc1ccc(F)cc1 (configuration not stated),–,–,–,–,·,–,·,·,·,·,·,·
CCOc1cccc2sc(NC(=O)c3ccc(Br)s3)nc12,–,–,–,–,31.5,–,?,0.0565,0.0489,0.0338,0.0377,0.0315
COc1ccc(NC(=O)Cc2ccccc2)cn1,–,–,–,–,–,–,·,·,·,·,·,·
COc1ccccc1NC(=O)CSc1ccc2nnc(CCNC(=O)c3ccccc3)n2n1,–,–,–,–,·,–,·,·,·,·,·,·
CCCn1nnnc1NCc1ccc(OC)cc1OC,–,–,–,–,·,–,·,·,·,·,·,·
COc1ccc2nc(NC(=O)CSc3nnc(-c4ccoc4C)n3C)sc2c1,–,–,–,–,-3.8,–,–,?,–,–,0.015,–
COc1ccc(OCC(=O)NC(=S)Nc2ccccc2F)cc1,–,–,–,–,52,–,0.04,0.088,0.049,0.028,0.051,0.033
Cc1ccc(NC(=O)COC(=O)C(CC(C)C)N2C(=O)C3CC=CCC3C2=O)c(C)c1 (configuration not stated),–,–,–,–,–,–,·,·,·,·,·,·
CCN(CC)S(=O)(=O)c1ccc(OC)c(NC(=O)C2CC(=O)N(c3ccc4c(c3)OCCO4)C2)c1 (configuration not stated),–,–,–,–,·,–,·,·,·,·,·,·
S=c1[nH]nc(COc2cccc(Cl)c2)n1Cc1ccccc1,–,–,–,–,20,–,–,0.028,–,0.015,?,0.012
CCCn1c(N)c(N(CCOC)C(=O)COC(=O)CSc2cc(C)c3ccccc3n2)c(=O)[nH]c1=O,–,–,–,–,·,–,·,·,·,·,·,·
COc1ccccc1CNC(=O)CSc1ccc(-c2cccs2)nn1,–,–,–,–,-4.3,–,–,–,–,–,0.015,–
Cc1ccnc(NC(=O)c2ccc(S(=O)(=O)NCc3ccco3)cc2)c1,–,–,–,–,·,–,·,·,·,·,·,·
CCOC(=O)c1sc2ncnc(NCC(c3cccs3)N(C)C)c2c1C (configuration not stated),–,–,–,–,·,–,0.0412,0.166,0.0464,0.0927,0.0861,0.035
N#Cc1nc(-c2ccccc2)oc1NCCCn1ccnc1,–,–,–,–,–,–,·,·,·,·,·,·
COc1ccc(Nc2nnc(SCc3cc(=O)n4ccsc4n3)s2)cc1,–,–,–,–,-5.2,–,–,–,0.03,–,0.017,–
Cc1ccc(C)c(N2CCN(CCCNC(=O)Cn3c(=O)c4cccn4c4cccnc43)CC2)c1,–,–,–,–,·,–,·,·,·,·,·,·
COc1ccc(CSCCc2n[nH]c(=S)n2-c2ccccc2)cc1C,–,–,–,–,55,–,–,0.029,–,0.023,–,–
CC(=O)Nc1ccc2nc(NC(=O)c3cccs3)sc2c1,–,–,–,–,4.1,–,–,?,–,–,–,–
SMILES,MrgX1 PAM,RGS4 act,RGS4 inh,MrgX1 agonist,Cl transport mod,MrgX1 antag,KCC2 secondary,KCC2 bumet counter,KCC2 secondary2,HEK counter1,KCC2 ouabain,HEK counter2
O/N=C/Cc1[nH]c2ccccc2c1-c1ccccc1,–,–,–,–,·,–,·,·,·,·,·,·
COc1cc(N)c(Cl)cc1C(=O)OCC(=O)Nc1cccnc1Cl,–,–,–,–,·,–,·,·,·,·,·,·
Cc1oc2cc(O)ccc2c(=O)c1-c1cnn(-c2ccccc2)c1,–,–,–,–,–,–,·,·,·,·,·,·
O=C(NC(Cc1ccccc1)C(=O)OCC(=O)N1CCc2ccccc21)c1ccco1 (configuration not stated),–,–,–,–,-3.7,–,–,–,0.022,–,–,–
Cc1cc(C(=O)CCC(=O)N2CCN(S(=O)(=O)c3ccccc3)CC2)c(C)s1,–,–,–,–,·,–,·,·,·,·,·,·
CN(Cc1ncc[nH]1)C(=O)CC1C(=O)NCCN1Cc1c(F)cccc1Cl (configuration not stated),–,–,–,–,–,–,·,·,·,·,·,·
COCCN(C(=O)COC(=O)C1(C)CC1(Cl)Cl)c1c(N)n(Cc2ccccc2)c(=O)[nH]c1=O (configuration not stated),–,–,–,–,·,–,·,·,·,·,·,·
Cc1ccc(NC(=O)COC(=O)COc2cccc3c2OC(C)(C)C3)cc1S(=O)(=O)N1CCOCC1,–,–,–,–,·,–,·,·,·,·,·,·
O=C(Nc1ccccc1)OCC1CCCN2CCCCC12 (configuration not stated),–,–,–,–,·,–,·,·,·,·,·,·
Cc1ccc(C(=O)Nc2nc3ccccc3c(=O)s2)cc1,–,–,–,–,41,–,0.027,0.14,0.054,0.079,0.11,0.029
